Laboratory results taken from ChEMBL document CHEMBL1166015, “Design, synthesis, and docking of highly hypolipidemic agents: Schizosaccharomyces pombe as a new model for evaluating alpha-asarone-based HMG-CoA reductase inhibitors” (Bioorg Med Chem, 2010).

Legend:
[1] = test system: Mus musculus; test: Hypolipidemic activity in ICR mouse assessed as decrease in Tyloxapol-induced total cholesterol level at 50 mg/kg, ip administered 1 hr before Tyloxapol challenge and 22, 48 hrs after Tyloxapol challenge measured after 22 hrs relative to control; assay type: functional; parameters: scale not given: the % may be the effect or the level left; conditions: route oral, in the assay text read “po administered” for “ip administered”
Method in brief: (§1)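 Male ICR mice (24–27 g), groups of six. Hyperlipidemia induced by ip Tyloxapol (Triton WR 1339) 400 mg/kg in water. Drug given at 5 mL/kg 1 h before and 22 and 48 h after injection; vehicle controls. Blood drawn 22 h post-injection by periorbital bleeding. Serum total cholesterol, HDL-C and triglycerides measured on an automatic analyzer; LDL-C by the Friedewald equation. Values are % of the Tyloxapol group, mean ± SE.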

[2] = test system: Mus musculus; test: Hypolipidemic activity in high cholesterol diet fed ICR mouse assessed as reduction of HDL cholesterol level at 50 mg/kg/day, po after 12 hrs of last cholesterol challenge relative to control; parameters: scale not given: the % may be the effect or the level left
[3] = test system: Mus musculus; test: Hypolipidemic activity in high cholesterol diet fed ICR mouse assessed as reduction of triglyceride level at 100 mg/kg/day, po after 12 hrs of last cholesterol challenge relative to control; parameters: scale not given: the % may be the effect or the level left
[4] = test system: Mus musculus; test: Hypolipidemic activity in high cholesterol diet fed ICR mouse assessed as reduction of total cholesterol level at 100 mg/kg/day, ip after 12 hrs of last cholesterol challenge relative to control; assay type: functional; parameters: scale not given: the % may be the effect or the level left; conditions: route intraperitoneal
Method in brief: (§2)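 Male ICR mice (24–27 g), six per group, were fed a high-cholesterol diet ad libitum for 6 days (1.0% cholesterol, 0.5% sodium cholate, 5% butter, 30% sucrose, 10% casein, 53.5% chow). Basal-diet mice served as controls. Dosing was 5 mL/kg and solutions were made fresh. Mice were fasted 12 h before sacrifice and bled periorbitally. Serum TC, HDL-C and TG were read on an analyzer, with LDL-C by Friedewald.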

[5] = test system: Mus musculus; test: Hypolipidemic activity in high cholesterol diet fed ICR mouse assessed as reduction of LDL cholesterol level at 50 mg/kg/day, po after 12 hrs of last cholesterol challenge relative to control; parameters: scale not given: the % may be the effect or the level left
[6] = test system: Mus musculus; test: Hypolipidemic activity in high cholesterol diet fed ICR mouse assessed as reduction of HDL cholesterol level at 100 mg/kg/day, po after 12 hrs of last cholesterol challenge relative to control; parameters: scale not given: the % may be the effect or the level left
[7] = test system: Mus musculus; test: Hypolipidemic activity in high cholesterol diet fed ICR mouse assessed as reduction of LDL cholesterol level at 100 mg/kg/day, po after 12 hrs of last cholesterol challenge relative to control; parameters: scale not given: the % may be the effect or the level left
[8] = test system: Mus musculus; test: Hypolipidemic activity in ICR mouse assessed as decrease in Tyloxapol-induced LDL-cholesterol level at 50 mg/kg, ip administered 1 hr before Tyloxapol challenge and 22, 48 hrs after Tyloxapol challenge measured after 22 hrs relative to control; assay type: functional; parameters: scale not given: the % may be the effect or the level left; conditions: route oral, in the assay text read “po administered” for “ip administered”; method in brief: as §1
[9] = test system: Mus musculus; test: Hypolipidemic activity in ICR mouse assessed as decrease in Tyloxapol-induced total cholesterol level at 100 mg/kg, ip administered 1 hr before Tyloxapol challenge and 22, 48 hrs after Tyloxapol challenge measured after 22 hrs relative to control; assay type: functional; parameters: scale not given: the % may be the effect or the level left; conditions: route oral, in the assay text read “po administered” for “ip administered”; method in brief: as §1
[10] = test system: Mus musculus; test: Hypolipidemic activity in ICR mouse assessed as decrease in Tyloxapol-induced HDL-cholesterol level at 50 mg/kg, ip administered 1 hr before Tyloxapol challenge and 22, 48 hrs after Tyloxapol challenge measured after 22 hrs relative to control; assay type: functional; parameters: scale not given: the % may be the effect or the level left; conditions: route oral, in the assay text read “po administered” for “ip administered”; method in brief: as §1
[11] = test system: Mus musculus; test: Hypolipidemic activity in ICR mouse assessed as decrease in Tyloxapol-induced LDL-cholesterol level at 100 mg/kg, ip administered 1 hr before Tyloxapol challenge and 22, 48 hrs after Tyloxapol challenge measured after 22 hrs relative to control; assay type: functional; parameters: scale not given: the % may be the effect or the level left; conditions: route oral, in the assay text read “po administered” for “ip administered”; method in brief: as §1
[12] = test system: Mus musculus; test: Hypolipidemic activity in ICR mouse assessed as decrease in Tyloxapol-induced HDL-cholesterol level at 100 mg/kg, ip administered 1 hr before Tyloxapol challenge and 22, 48 hrs after Tyloxapol challenge measured after 22 hrs relative to control; assay type: functional; parameters: scale not given: the % may be the effect or the level left; conditions: route intraperitoneal; method in brief: as §1
[13] = test system: Mus musculus; test: Hypolipidemic activity in high cholesterol diet fed ICR mouse assessed as reduction of triglyceride level at 50 mg/kg/day, po after 12 hrs of last cholesterol challenge relative to control; parameters: scale not given: the % may be the effect or the level left
[14] = test system: Mus musculus; test: Hypolipidemic activity in ICR mouse assessed as decrease in Tyloxapol-induced triglyceride level at 50 mg/kg, ip administered 1 hr before Tyloxapol challenge and 22, 48 hrs after Tyloxapol challenge measured after 22 hrs relative to control; assay type: functional; parameters: scale not given: the % may be the effect or the level left; conditions: route intraperitoneal; method in brief: as §1
[15] = test system: Mus musculus; test: Hypolipidemic activity in high cholesterol diet fed ICR mouse assessed as reduction of total cholesterol level at 50 mg/kg, ip after 12 hrs of last cholesterol challenge relative to control; assay type: functional; parameters: scale not given: the % may be the effect or the level left; conditions: route intraperitoneal; method in brief: as §2
[16] = test system: Mus musculus; test: Hypolipidemic activity in ICR mouse assessed as decrease in Tyloxapol-induced triglyceride level at 100 mg/kg, ip administered 1 hr before Tyloxapol challenge and 22, 48 hrs after Tyloxapol challenge measured after 22 hrs relative to control; assay type: functional; parameters: scale not given: the % may be the effect or the level left; conditions: route intraperitoneal; method in brief: as §1
[17] = molecular target: T1, 3-hydroxy-3-methylglutaryl-coenzyme A reductase (Schizosaccharomyces pombe 972h-, UniProt Q10283); test: Inhibition of Schizosaccharomyces pombe HMG-CoA reductase by spectrophotometry; conditions: read-out: IC50
T1 sequence (Q10283 whole entry): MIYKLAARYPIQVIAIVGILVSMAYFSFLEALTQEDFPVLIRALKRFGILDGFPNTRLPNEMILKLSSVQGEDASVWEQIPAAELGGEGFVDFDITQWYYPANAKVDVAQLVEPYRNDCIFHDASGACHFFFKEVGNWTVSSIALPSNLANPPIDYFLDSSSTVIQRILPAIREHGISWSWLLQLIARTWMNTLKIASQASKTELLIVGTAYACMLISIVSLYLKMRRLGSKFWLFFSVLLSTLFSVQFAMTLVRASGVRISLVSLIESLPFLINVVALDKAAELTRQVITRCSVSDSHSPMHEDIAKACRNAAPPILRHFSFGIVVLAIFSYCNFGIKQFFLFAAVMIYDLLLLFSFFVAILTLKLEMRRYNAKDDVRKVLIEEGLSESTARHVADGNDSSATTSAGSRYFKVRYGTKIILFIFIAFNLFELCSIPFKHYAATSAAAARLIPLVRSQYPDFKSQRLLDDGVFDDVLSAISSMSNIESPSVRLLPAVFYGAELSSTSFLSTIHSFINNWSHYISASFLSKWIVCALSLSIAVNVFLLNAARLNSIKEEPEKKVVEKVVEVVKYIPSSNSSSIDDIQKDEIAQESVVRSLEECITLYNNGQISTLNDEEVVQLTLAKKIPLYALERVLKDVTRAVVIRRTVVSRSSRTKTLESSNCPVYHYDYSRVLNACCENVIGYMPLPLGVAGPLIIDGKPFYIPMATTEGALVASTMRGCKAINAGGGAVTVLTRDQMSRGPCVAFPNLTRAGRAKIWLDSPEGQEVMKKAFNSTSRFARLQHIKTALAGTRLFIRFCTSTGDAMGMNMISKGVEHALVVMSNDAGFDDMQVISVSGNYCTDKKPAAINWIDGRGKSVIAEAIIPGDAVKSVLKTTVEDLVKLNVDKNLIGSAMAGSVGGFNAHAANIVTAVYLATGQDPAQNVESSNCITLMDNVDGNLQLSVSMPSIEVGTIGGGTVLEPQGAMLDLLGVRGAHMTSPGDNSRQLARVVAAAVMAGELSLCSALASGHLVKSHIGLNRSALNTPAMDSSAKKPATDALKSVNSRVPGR
Method in brief: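 Membrane HMGR partially purified from S. pombe 972 h (YPD, 28 °C, 48 h) via centrifugation, Triton X-100 solubilization, 65 °C heat step, ammonium sulfate and calcium phosphate gel. Enzyme activated 37 °C 30 min, pre-incubated with compound (DMSO stocks 1–5 mM) 30 min at 37 °C. Assay: 200 µg enzyme, 0.13 mM HMG-CoA, 50 mM Tris-HCl pH 7.5; started with 0.13 mM NADPH; A340 decrease over 2 min; triplicate; IC50 derived.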

Structure (SMILES) | Activity [1] [%] | Activity [2] [%] | Activity [3] [%] | Activity [4] [%] | Activity [5] [%] | Activity [6] [%] | Activity [7] [%] | Activity [8] [%] | Activity [9] [%] | Activity [10] [%] | Activity [11] [%] | Activity [12] [%] | Activity [13] [%] | Activity [14] [%] | Activity [15] [%] | Activity [16] [%] | IC50 [17] [µM]
CCCc1ccc(OCC(=O)O)c(OC)c1 | -21.28 | -15.66 | -27.55 | -25.66 | -33.54 | -19.33 | -44.51 | -32.56 | -22.59 | -18.23 | -39.12 | -15.32 | -38.38 | -32.46 | -32.83 | -29.89 | 
CCCc1cc(OC)c(OCC(=O)OC)cc1N | -69.1 | -36.04 | -24.98 | -49.47 | -41.1 | -39.58 | -31.54 | -24.22 | -59.67 | -11.21 | -37.31 | -26.23 | -12.22 | -15.45 | -41.4 | -22.14 | 92.9
CCC(C)(C)C(=O)O[C@H]1C[C@@H](C)C=C2C=C[C@H](C)[C@H](CC[C@@H]3C[C@@H](O)CC(=O)O3)[C@H]21 [SIMVASTATIN] |  |  |  |  |  |  |  |  |  |  |  |  |  |  |  |  | 95.2
C=CCc1ccc(OCC(=O)O)c(OC)c1 |  |  |  |  |  |  |  |  |  |  |  |  |  |  |  |  | 73.4
CCCCCc1cc(OC)c(OC)cc1OC |  |  |  |  |  |  |  |  |  |  |  |  |  |  |  |  | 84.6
C/C=C/c1cc(OC)c(OC)cc1OC [TRANS-ASARONE] |  |  |  |  |  |  |  |  |  |  |  |  |  |  |  |  | 2490
C=CCc1cc(OC)c(OC)cc1O | -49.79 | -40.08 | -42.39 | -40.67 | 26.49 | -35.96 | -44.22 | -42.98 | -54.11 | -39.67 | -52.07 | -41.77 | -37.78 | -23.2 | -33.45 | -6.83 | 78.8
C=CCc1cc(OC)c(OCC(=O)O)cc1[N+](=O)[O-] |  |  |  |  |  |  |  |  |  |  |  |  |  |  |  |  | 144
CCCc1cc(OC)c(OCC(=O)O)cc1[N+](=O)[O-] | -51.59 | -79.36 | -47.72 | -50.22 | -41.1 | -55.62 | -28.88 | -40.34 | -59.67 | -21.86 | -44.61 | -20.86 | -49.21 | -10.09 | -47.12 | -25.11 | 135
CCOC(=O)COc1cccc(CC)c1 |  |  |  |  |  |  |  |  |  |  |  |  |  |  |  |  | 1620
C=CCc1ccc(OCC(=O)OCC)c(OC)c1 |  |  |  |  |  |  |  |  |  |  |  |  |  |  |  |  | 156
CCCc1cc(OC)c(OCC(=O)OC)cc1[N+](=O)[O-] | -68.64 | -11.36 | -28.78 | -39.51 | -21.13 | -11.43 | -16.76 | -45.69 | -60.1 | -23.15 | -33.33 | -25.81 | -41.98 | -11.99 | -48.64 | -19.91 | 
